# Assay results published in PubChem BioAssay AID2648 (Johns Hopkins Ion Channel Center, 2010).
# Out of some 310,000 compounds screened, about 1,100 (0.35%) were called active.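 How the source made its calls: active means fluorescence ratio B-score, a plate-corrected score, at least three library SD, with initial intensity B-score within 5 SD; inactive means the rest.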 For the sample, actives were picked, then their nearest neighbours and some compounds at random.
# Target: Potassium voltage-gated channel subfamily KQT member 1 (Homo sapiens) (UniProt P51787)
# Sequence (P51787 whole entry, looked up): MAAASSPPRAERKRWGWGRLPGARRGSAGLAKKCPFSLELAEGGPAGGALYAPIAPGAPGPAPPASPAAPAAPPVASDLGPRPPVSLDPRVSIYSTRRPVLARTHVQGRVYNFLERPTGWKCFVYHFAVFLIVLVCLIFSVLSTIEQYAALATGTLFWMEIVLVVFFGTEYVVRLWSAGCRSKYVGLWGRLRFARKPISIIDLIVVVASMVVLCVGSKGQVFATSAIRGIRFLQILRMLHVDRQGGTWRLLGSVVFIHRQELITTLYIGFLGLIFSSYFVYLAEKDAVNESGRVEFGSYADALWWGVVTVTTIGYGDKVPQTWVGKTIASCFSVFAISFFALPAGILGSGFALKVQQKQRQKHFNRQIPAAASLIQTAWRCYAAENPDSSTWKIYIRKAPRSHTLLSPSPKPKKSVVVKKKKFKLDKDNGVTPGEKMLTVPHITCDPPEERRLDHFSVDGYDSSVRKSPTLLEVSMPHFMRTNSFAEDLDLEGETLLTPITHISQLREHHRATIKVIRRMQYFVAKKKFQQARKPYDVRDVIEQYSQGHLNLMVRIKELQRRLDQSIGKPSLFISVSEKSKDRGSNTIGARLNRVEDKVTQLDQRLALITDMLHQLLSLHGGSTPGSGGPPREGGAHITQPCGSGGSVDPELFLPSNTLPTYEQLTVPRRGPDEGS
# Assay: potentiators or activators of KCNQ1 channel, primary screen, cell-based, thallium flux, high-throughput (AID 2648)
# Conditions: CHO-K1 KCNQ1, thallium flux FluxOR fluorescence, at 10 µM; hits give high values
# In short: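 Medium – assay buffer, equal DMSO in all wells · Material – CHO-K1 cell line with stable KCNQ1 potassium channel expression · Signal – kinetic FluxOR thallium fluorescence, 10-s 1-Hz baseline, 110-s post-stimulus read · Compound – single concentration per compound, DMSO matched to controls · Schedule – 37 °C overnight plating, 90-min dark dye load, 20-min compound pretreatment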
row,SMILES,B-score
1,Oc1c(Cl)cc(Cl)cc1/C=N/c1ncn[nH]1,9 (active)
2,CC1CCN(C(=O)c2ccc(S(=O)(=O)Cc3cc(F)ccc3F)c([N+](=O)[O-])c2)CC1,inactive
3,O=C(CNS(=O)(=O)c1ccc(Br)s1)NCc1ccc2c(c1)OCO2,inactive
4,O=C(c1ccc(F)cc1)c1cn(Cc2ccc(F)cc2)c2cc3c(cc2c1=O)OCCO3,inactive
5,CC1CCN(c2ccc(-c3ccc(NC(=O)c4ccco4)cc3)nn2)CC1,inactive
6,COc1ccc(C(=O)n2nc(-c3ccc(C)cc3)nc2N)cc1OC,inactive
7,O=C(CCN1C(=O)c2ccccc2C1=O)NCCN1CCOCC1,inactive
8,Cc1ccc(NC2CCCN(C(=O)CCC3(C)CC3)C2)cc1C (stereo not drawn),inactive
9,CCCOc1ccc(C(=O)C(CCC(CNCC)C(=O)c2ccc(OCCC)cc2)CNCC)cc1 (stereo not drawn),inactive
10,COc1ccc(NC(=O)C(=O)NCC(c2ccco2)N2CCc3ccccc3C2)cc1 (stereo not drawn),inactive
11,O=C(c1cccs1)n1nc(NCc2ccccc2)nc1NCc1ccccc1,inactive
12,Cc1sc(NC(=O)C2=COCCO2)c(C#N)c1C,inactive
13,CCCCn1c(=S)[nH]c2ccccc2c1=O,18 (active)
14,COc1cc(C(=O)NCC(=O)NCCSc2ccc(Br)cc2)cc(OC)c1OC,inactive
15,Cc1cccc(NC(=O)c2cccnc2Cl)n1,inactive
16,S=c1[nH]c2ccccc2c2ccccc12,7 (active)
17,Cc1cccc(NC(=O)NC(=S)NC(=O)c2ccccc2)c1,inactive
18,O=C(Nc1cccn(Cc2ccccc2Cl)c1=O)NC1CCCCC1,inactive
19,Cc1cccc(-n2c(C)cc(/C=N/NC(N)=S)c2C)c1,8 (active)
20,Cc1ccc(C(=O)NNC(=O)C(C)Oc2ccc3ccccc3c2)o1 (stereo not drawn),inactive
21,CC(=O)Nc1ccc(S(=O)(=O)N2CCC(C(=O)NC3CC3)CC2)cc1,inactive
22,Cc1cc(C)nc(N2CCC(C(=O)Nc3ccc4c(c3)OCCO4)CC2)n1,inactive
23,Cc1cccc(C(=O)Nc2ccc(C(=O)/C=C/c3cccs3)cc2)c1,inactive
24,O=S(=O)(Nc1cccc(-c2ccc(N3CCOCC3)nn2)c1)c1ccc(Cl)c(Cl)c1,inactive
25,COc1ccc(-n2c(-c3ccc(OC)c(OC)c3)n[nH]c2=S)cc1,inactive

row,SMILES,B-score
1,COc1cccc2sc(Nc3nc(C)c(C(C)=O)s3)nc12,inactive
2,Nc1ccc(N=Nc2ccccc2Cl)c(N)n1,inactive
3,COC(=O)c1sc(NC(=S)NC(=O)c2ccc(C)cc2)nc1C,18 (active)
4,CN(C(=O)c1c(Cl)cnn1C)C12CC3CC(CC(C3)C1)C2,inactive
5,CCc1nccn1CCC(=O)N1CCCC(N2CCN(c3ccccc3F)CC2)C1 (stereo not drawn),inactive
6,CC(Oc1cccc(Cl)c1)C(=O)Nc1ccc(S(=O)(=O)Nc2ncccn2)cc1 (stereo not drawn),inactive
7,O=C(Nc1nnc(-c2ccc(Cl)cc2)o1)c1ccccc1Br,8 (active)
8,CC(C)c1ccc2c(c1)c(SC(C)(C)C)c(CC(C)(C)C(=O)O)n2Cc1ccc(Cl)cc1,44 (active)
9,Cc1cc(Nc2cc(N3CCN(C)CC3)nc(Sc3ccc(NC(=O)C4CC4)cc3)n2)n[nH]1,7 (active)
10,O=C(O)C1CCCN1S(=O)(=O)c1ccc(Br)cc1 (stereo not drawn),inactive
11,CC1CCN(S(=O)(=O)c2ccc(NC(=O)C3CC(=O)N(c4ccccc4)C3)cc2)CC1 (stereo not drawn),inactive
12,Cc1c(N=Nc2ccc(N(C)C)cc2)c(=O)n(-c2ccccc2)n1C,inactive
13,O=c1/c(=C/c2ccc(CNS(=O)(=O)c3ccccc3)o2)sc2n1CCN=2,inactive
14,O=C(Nc1ccc(F)c([N+](=O)[O-])c1)C1CCCO1 (stereo not drawn),inactive
15,Cn1c2ccccc2c2cc(/C=C(\NC(=O)c3ccccc3)C(=O)NCC(=O)O)ccc21,inactive
16,COc1ccc(CC(=O)n2nc(-c3cccnc3)nc2N)cc1,inactive
17,N#CCc1ccc(OC(=O)c2cccnc2)cc1,inactive
18,Cc1ccc(/C=N/NC(=O)CSc2ccccn2)o1,inactive
19,Cc1ccc(CNC(=O)[C@@H](NC(=O)Cc2ccccc2)C(C)C)cc1,inactive
20,Cc1cccc(/C(N)=N/OC(=O)c2ccccc2Cl)c1,inactive
21,CN(/N=C/c1ccccc1)C(=S)c1ccccc1,inactive
22,COc1ccc(-n2cc(-c3ccccc3)c3c(=S)nc[nH]c32)cc1,8 (active)
23,O=C(NCCN1CCOCC1)[C@H](Cc1ccccc1)N1C(=O)c2ccccc2C1=O,11 (active)
24,COC(=O)c1ccccc1NC(=O)C1CCN(S(=O)(=O)c2cc(OC)ccc2OC)CC1,inactive
25,NC(=O)Cc1ccc2c(c1)[nH]c1ccccc12,inactive

row,SMILES,B-score
1,COc1cccc2cc(C(=O)NCc3ccc(C)cc3)c(=N)oc12,inactive
2,COC(=O)Cc1cnc(NC(=O)CSc2nc(C(C)C)cc(=O)[nH]2)s1,inactive
3,Oc1ccc2ccccc2c1N=Nc1nccs1,21 (active)
4,CCCCNC(=O)CCn1c(=S)[nH]c2cc3c(cc2c1=O)OCO3,inactive
5,O=C(NNC(=S)NC1CCCCC1)c1ccccc1Cl,inactive
6,COc1ccc(/C=C2\SC(=N)N(c3ccc(F)cc3)C2=O)cc1,inactive
7,O=C(C1=C(O)C(=O)N(CCOCCO)C1c1ccccn1)c1cccs1 (stereo not drawn),inactive
8,Cc1ccc(CNC(=O)CCC(=O)N2CC(C)Sc3ccccc32)cc1 (stereo not drawn),inactive
9,CC1CCN(S(=O)(=O)c2ccc3c(ccn3CC(=O)O)c2)CC1,inactive
10,CCOc1ccc(Br)cc1S(=O)(=O)Nc1cccc(S(=O)(=O)N(CC)CC)c1,inactive
11,COC(=O)c1sccc1NC(=O)CSc1ccccc1NS(=O)(=O)c1cc(Cl)ccc1Cl,12 (active)
12,[O-][n+]1c2c(nn1-c1ccc(Cl)c(Cl)c1)-c1nonc1CC2,inactive
13,CCc1ccc(NC(=O)COC(=O)c2cccs2)cc1,inactive
14,CCCCNC(=O)c1ccc(-n2c(=S)[nH]c3ccccc3c2=O)cc1,inactive
15,CCN(CC)N=Nc1cccc(NC(C)=O)c1,inactive
16,Cc1cccc(-n2c(C)cc(/C=N\NC(=O)c3cccs3)c2C)c1,inactive
17,O=C(N1CCOCC1)N1CCOCC1,inactive
18,Cc1cccc(NC(=O)c2ccc([N+](=O)[O-])o2)c1,inactive
19,CCc1ccc(Oc2coc3cc(O)ccc3c2=O)cc1,inactive
20,Cc1cccc2sc(N(CCCN(C)C)C(=O)CCS(=O)(=O)c3ccccc3)nc12,30 (active)
21,COC(=O)C1CCN(C(=O)c2ccc3oc(Cc4ccc(Cl)cc4)nc3c2)CC1,inactive
22,Cc1ccc(/C=N/NC(=O)c2cc3ccccc3cc2O)o1,41 (active)
23,Oc1ccc(N=Nc2nccs2)c(O)c1,inactive
